Laboratory results as given in ChEMBL document CHEMBL1268917, “Synthesis and biological evaluation of radio-iodinated benzimidazoles as SPECT imaging agents for NR2B subtype of NMDA receptor” (Bioorg Med Chem, 2010).

Legend:
Type in all cases: ADME, organism-based
Heart [1] = assay: Biodistribution in ddY mouse heart assessed per gram of tissue at 14.8 kBq, iv after 5 mins; details: in vivo
Outline: (§1)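 Killed at set times after injection; organs and blood removed, weighed, gamma counted. Data as % injected dose per gram tissue, mean SD, n = 5–6.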

Spleen [2] = assay: Biodistribution in ddY mouse spleen assessed per gram of tissue at 14.8 kBq, iv after 0.5 mins; details: in vivo
Outline: (§2)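 Radioiodinated tracer (14.8 kBq) injected via tail vein into male ddY mice (6 weeks, 30–35 g). Organs removed at set times after injection, weighed and gamma-counted; uptake expressed as % injected dose per gram tissue, mean ± SD, n = 5–6.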

Heart [3] = assay: Biodistribution in ddY mouse heart assessed per gram of tissue at 14.8 kBq, iv after 360 mins; details: in vivo, 6 h; outline: as §1
Heart [4] = assay: Biodistribution in ddY mouse heart assessed per gram of tissue at 14.8 kBq, iv after 180 mins; details: in vivo, 3 h; outline: as §1
Heart [5] = assay: Biodistribution in ddY mouse heart assessed per gram of tissue at 14.8 kBq, iv after 0.5 mins; details: in vivo; outline: as §1
Liver [6] = assay: Biodistribution in ddY mouse liver assessed per gram of tissue at 14.8 kBq, iv after 0.5 mins; details: in vivo; outline: as §1
Kidney [7] = assay: Biodistribution in ddY mouse kidney assessed per gram of tissue at 14.8 kBq, iv after 5 mins; details: in vivo; outline: as §1
Lung [8] = assay: Biodistribution in ddY mouse lung assessed per gram of tissue at 14.8 kBq, iv after 360 mins; details: in vivo, 6 h; outline: as §2
Pancreas [9] = assay: Biodistribution in ddY mouse pancreas assessed per gram of tissue at 14.8 kBq, iv after 0.5 mins; details: in vivo; outline: as §2
Blood [10] = assay: Biodistribution in ddY mouse blood assessed per gram of tissue at 14.8 kBq, iv after 30 mins; details: in vivo, 0.5 h; outline: as §1
Liver [11] = assay: Biodistribution in ddY mouse liver assessed per gram of tissue at 14.8 kBq, iv after 5 mins; details: in vivo; outline: as §1
Lung [12] = assay: Biodistribution in ddY mouse lung assessed per gram of tissue at 14.8 kBq, iv after 0.5 mins; details: in vivo; outline: as §2
Kidney [13] = assay: Biodistribution in ddY mouse kidney assessed per gram of tissue at 14.8 kBq, iv after 180 mins; details: in vivo, 3 h; outline: as §1
Heart [14] = assay: Biodistribution in ddY mouse heart assessed per gram of tissue at 14.8 kBq, iv after 60 mins; details: in vivo, 1 h; outline: as §1
Liver [15] = assay: Biodistribution in ddY mouse liver assessed per gram of tissue at 14.8 kBq, iv after 180 mins; details: in vivo, 3 h; outline: as §1
Kidney [16] = assay: Biodistribution in ddY mouse kidney assessed per gram of tissue at 14.8 kBq, iv after 360 mins; details: in vivo, 6 h; outline: as §1
Blood [17] = assay: Biodistribution in ddY mouse blood assessed per gram of tissue at 14.8 kBq, iv after 180 mins; details: in vivo, 3 h; outline: as §1
Intestine [18] = assay: Biodistribution in ddY mouse intestine assessed per gram of tissue at 14.8 kBq, iv after 30 mins; details: in vivo, 0.5 h; outline: as §1
Kidney [19] = assay: Biodistribution in ddY mouse kidney assessed per gram of tissue at 14.8 kBq, iv after 60 mins; details: in vivo, 1 h; outline: as §1
Pancreas [20] = assay: Biodistribution in ddY mouse pancreas assessed per gram of tissue at 14.8 kBq, iv after 180 mins; details: in vivo, 3 h; outline: as §2
Blood [21] = assay: Biodistribution in ddY mouse blood assessed per gram of tissue at 14.8 kBq, iv after 0.5 mins; details: in vivo; outline: as §1
Stomach [22] = assay: Biodistribution in ddY mouse stomach assessed per gram of tissue at 14.8 kBq, iv after 60 mins; details: in vivo, 1 h; outline: as §2
Intestine [23] = assay: Biodistribution in ddY mouse intestine assessed per gram of tissue at 14.8 kBq, iv after 5 mins; details: in vivo; outline: as §1
Lung [24] = assay: Biodistribution in ddY mouse lung assessed per gram of tissue at 14.8 kBq, iv after 60 mins; details: in vivo, 1 h; outline: as §2
Brain = assay: Biodistribution in ddY mouse brain assessed per gram of tissue at 14.8 kBq, iv after 0.5 mins; details: in vivo; outline: as §1
Spleen [25] = assay: Biodistribution in ddY mouse spleen assessed per gram of tissue at 14.8 kBq, iv after 5 mins; details: in vivo; outline: as §2
Stomach [26] = assay: Biodistribution in ddY mouse stomach assessed per gram of tissue at 14.8 kBq, iv after 180 mins; details: in vivo, 3 h; outline: as §2
Pancreas [27] = assay: Biodistribution in ddY mouse pancreas assessed per gram of tissue at 14.8 kBq, iv after 5 mins; details: in vivo; outline: as §2
Liver [28] = assay: Biodistribution in ddY mouse liver assessed per gram of tissue at 14.8 kBq, iv after 30 mins; details: in vivo, 0.5 h; outline: as §1
Stomach [29] = assay: Biodistribution in ddY mouse stomach assessed per gram of tissue at 14.8 kBq, iv after 360 mins; details: in vivo, 6 h; outline: as §2

CS(=O)(=O)Nc1ccc2nc(CN3CCC(Cc4ccc([125I])cc4)CC3)[nH]c2c1
Drug uptake (Heart [1]): 5.83 % ID/g | Drug uptake (Spleen [2]): 0.9 % ID/g | Drug uptake (Heart [3]): 3.62 % ID/g | Drug uptake (Heart [4]): 6.93 % ID/g | Drug uptake (Heart [5]): 9.07 % ID/g | Drug uptake (Liver [6]): 4.6 % ID/g | Drug uptake (Kidney [7]): 10.99 % ID/g | Drug uptake (Lung [8]): 0.93 % ID/g | Drug uptake (Pancreas [9]): 0.92 % ID/g | Drug uptake (Blood [10]): 0.53 % ID/g | Drug uptake (Liver [11]): 19.35 % ID/g | Drug uptake (Lung [12]): 3.82 % ID/g | Drug uptake (Kidney [13]): 15.23 % ID/g | Drug uptake (Heart [14]): 4.35 % ID/g | Drug uptake (Liver [15]): 17.81 % ID/g | Drug uptake (Kidney [16]): 10.51 % ID/g | Drug uptake (Blood [17]): 0.55 % ID/g | Drug uptake (Intestine [18]): 3.07 % ID/g | Drug uptake (Kidney [19]): 8.52 % ID/g | Drug uptake (Pancreas [20]): 5.39 % ID/g | Drug uptake (Blood [21]): 4.74 % ID/g | Drug uptake (Stomach [22]): 2.4 % ID/g | Drug uptake (Intestine [23]): 1.58 % ID/g | Drug uptake (Lung [24]): 1.7 % ID/g | Drug uptake (Brain): 0.32 % ID/g | Drug uptake (Spleen [25]): 3.19 % ID/g | Drug uptake (Stomach [26]): 4.04 % ID/g | Drug uptake (Pancreas [27]): 3.09 % ID/g | Drug uptake (Liver [28]): 16.67 % ID/g | Drug uptake (Stomach [29]): 3.56 % ID/g
